Reference: ChEMBL document CHEMBL1154307, “Eucalmaidins A-E, (+)-oleuropeic acid derivatives from the fresh leaves of Eucalyptus maideni” (J Nat Prod, 2009)
Active and inactive are the calls of the source. No cut-off for these calls is given here.

Tests used:
Human alphaherpesvirus 1 = test: Antiviral activity against HSV1 infected in african green monkey Vero cells assessed as inhibition of virus-induced cytopathic effect after 3 days by crystal violet staining; assay type: functional
Procedure, shortened: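 Vero cells grown 24 h in 24-well plates, then infected with 30 PFU HSV-1 together with serial sample dilutions in DMEM containing 2% FBS, adjusted to pH 7.2 with NaHCO3 and Hepes. Overlay medium held 1% methylcellulose. After 3 days, cells were fixed with formalin, stained with crystal violet, and plaques counted. The concentration giving 100% plaque reduction versus untreated infected control was read from graphic plots.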

[1] = Cytotoxicity against african green monkey Vero cells after 3 days by MTT assay; assay type: cell-based; conditions: chlorocebus sabaeus, read-out: MNCC
Procedure, shortened: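 Confluent Vero monolayers were exposed in triplicate to serial sample dilutions in DMEM with 2% FBS (pH 7.2) for 3 days. MTT was then added for 4 h and the formazan dissolved in DMSO. OD was read at 540 and 630 nm against untreated control. The maximal noncytotoxic concentration was taken as the highest concentration showing no cytotoxic effect.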

Structure (SMILES)	inhibition (Human alphaherpesvirus 1)	MNTC at 72 h [1]	Concentration giving 100% plaque reduction (IC100) (Human alphaherpesvirus 1)
COc1cc([C@@H]2c3cc(O)c(OC)cc3C[C@H](CO)[C@H]2CO[C@@H]2O[C@H](CO)[C@@H](O)[C@H](O)[C@H]2O)ccc1O	inactive	380 µM	–
CC(C)(O)C1CC=C(C(=O)O)CC1 (racemic)	inactive	> 1090 µM	–
Nc1nc2c(ncn2COCCO)c(=O)[nH]1 [ACYCLOVIR]	–	–	0.0043 mM
Cc1cc(=O)c2c(O)cc(O[C@@H]3O[C@H](COC(=O)C4=CC[C@H](C(C)(C)O)CC4)[C@@H](O)[C@H](O)[C@H]3O)cc2o1 [CYPELLOCARPA C]	inactive	> 380 µM	–
CC(C)(O)[C@H]1CC=C(C(=O)OC[C@H]2O[C@@H](Oc3cc(C(=O)O)cc(O)c3O)[C@H](O)[C@@H](O)[C@@H]2O)CC1 [CYPELLOCARPIN A]	inactive	30 µM	–
CC1(O)CC(=O)c2c(O)cc(O[C@@H]3O[C@H](COC(=O)C4=CC[C@H](C(C)(C)O)CC4)[C@@H](O)[C@H](O)[C@H]3O)cc2O1 (stereo partly specified) [CYPELLOCARPIN B]	inactive	20 µM	–
CC(C)(O)[C@H]1CC=C(C(=O)OC[C@H]2O[C@@H](O)[C@H](O)[C@@H](O)[C@@H]2O)CC1 [EUCALMAIDIN A]	inactive	> 580 µM	–
CC(C)(O)[C@H]1CC=C(C(=O)OC[C@H]2O[C@@H](Oc3c(O)cc(C(=O)O)cc3O)[C@H](O)[C@@H](O)[C@@H]2O)CC1 [EUCALMAIDIN B]	inactive	400 µM	–
COc1cc(C(=O)O)cc(OC)c1O[C@@H]1O[C@H](COC(=O)C2=CC[C@H](C(C)(C)O)CC2)[C@@H](O)[C@H](O)[C@H]1O [EUCALMAIDIN C]	inactive	380 µM	–
O=c1c(O)c(-c2ccc(O)c(O)c2)oc2cc(O)cc(O)c12 [QUERCETIN]	–	< 20 µM	0.33 mM
C[C@@H]1O[C@@H](Oc2c(-c3ccc(O)c(O)c3)oc3cc(O)cc(O)c3c2=O)[C@H](O)[C@H](O)[C@H]1O [QUERCITRIN]	inactive	10 µM	–
